Test results as given in ChEMBL document CHEMBL2010771, “Studies toward novel peptidomimetic inhibitors of thioredoxin-thioredoxin reductase system” (J Med Chem, 2012).
pIC50: −log10 of the molar value. The source made the active and inactive calls. The calls are words filed in the database; no cut-off is given here.

Key:
Raji [1] = experiment: Induction of Trx mRNA expression in human Raji cells at 5 to 10 uM after 4 to 24 hrs by RT-PCR analysis; format: functional, cell-based
Raji [2] = experiment: Cytotoxicity against human Raji cells after 72 hrs by MTT assay; format: functional; conditions: read-out: LD50 (the source's name)
Method in brief: (§1)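 Suspension cells were grown in RPMI-1640 with 10% heat-inactivated FBS and exposed to compound for 72 h with DMSO ≤1%. MTT (5 mg/mL solution) was added for 4 h, then plates were centrifuged, cells lysed in DMSO and read at A570. Viability is % of solvent controls, background-corrected; n ≥ 3.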

EMT6 [3] = experiment: Cytotoxicity against mouse EMT6 cells after 72 hrs by crystal violet staining; format: functional; conditions: EMT6, 72 h, read-out: LD50 (the source's name)
Raji [4] = experiment: Inhibition of Trx1/TrxR in human Raji cells after 4 hrs by insulin reduction assay; format: cell-based
Method in brief: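 Raji cells incubated with compound for 4 h, washed three times with PBS and lysed in 0.1% NP40 with protease inhibitors. Protein measured by BCA. Trx activity determined in 10 μg of total protein by kit insulin reduction with TrxR/NADPH for 20 min at 37 °C, then DTNB/guanidine stop and A412. Triplicates, n = 3, SD.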

[5] = molecular target: T1, Thioredoxin (Homo sapiens) (UniProt P10599); experiment: Binding affinity to human recombinant Trx-1 expressed in Escherichia coli by mass spectrometry analysis
T1 sequence (whole entry): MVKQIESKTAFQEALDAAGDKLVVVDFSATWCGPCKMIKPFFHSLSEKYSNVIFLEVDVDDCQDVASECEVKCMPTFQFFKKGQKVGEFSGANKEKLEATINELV

[6] = molecular target: T1, Thioredoxin (Homo sapiens); experiment: Inhibition of human recombinant Trx-1 expressed in Escherichia coli after 30 to 90 mins preincubation by insulin reduction assay in presence of thioredoxin reductase
Method in brief: (§2)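 Human recombinant His-tagged Trx purified by Ni affinity and gel filtration, then dialyzed free of DTT. Trx was prereduced with TrxR and NADPH for 20 min, then preincubated with compound (2.5−20 μM) for 0−90 min at 37 °C. Reaction ran 30 min at 37 °C in Tris-HCl/EDTA pH 7.6. DTNB stop, A412. Triplicates, SD.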

[7] = molecular target: Thioredoxin reductase (Homo sapiens) (UniProt Q16881+Q9NNW7+Q86VQ6); conditions: 2.5 to 20 uM
[8] = Inhibition of human recombinant Trx1/TrxR assessed as reduction in number of free thiols from reduced insulin after 30 mins by insulin reduction assay
Method in brief: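 At least seven compound concentrations. Incubated 30 min at 37 °C, stopped with 8 mM DTNB in 8 M guanidine HCl, A412. IC50 from four-parameter logistic fit. Triplicates, mean ± SD, n ≥ 3.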

[9] = Cytotoxicity against human PBMC cells after 72 hrs by XTT assay; format: cell-based; conditions: read-out: LD50
Method in brief: (§3)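 hPBMC were isolated from healthy donors on Histopaque 1077 and kept in RPMI. Bone marrow came from female BALB/c mice and was cultured in Iscove's medium with 10% FBS and 100 U IL-3. After compound exposure, cells got XTT at 0.3 mg/mL for 4 h, read at A490 against 690 nm. Viability is % of DMSO controls; n ≥ 3.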

[10] = Chemical stability of the compound in 0.01 M PBS buffer at pH 7.4 after 7 days by RP-HPLC analysis; format: physicochemical; conditions: pH 7.4, 168 h
Method in brief: (§4)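 Stock in DMSO (5 mg/mL) diluted about 100-fold into 0.01 M PBS pH 7.4 prewarmed to 37 °C, then held at 37 °C for up to 7 days. At each time point, 100 μL aliquots were mixed with 200 μL ethanol, chilled at 4 °C for 15 min, centrifuged and stored at −20 °C. Samples were quantified by RP-HPLC (C18, acetonitrile/water, 230 nm) against standard curves of at least five dilutions. Triplicates, n = 3.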

EMT6 [11] = experiment: Antitumor activity against mouse EMT6 cells allografted in BALB/c mouse assessed as reduction in tumor growth at 80 mg/kg, ip qd for 7 days; format: functional, organism-based; design: dose 80 mg/kg
Method in brief: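 BALB/c mice (8−12 wk) inoculated s.c. with 3.5 × 10^5 EMT6 cells into the depilated right thigh. Controls received DMSO ip. Tumor volume measured by calipers as (longer diameter) × (shorter diameter)²/2. Survival also recorded.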

[12] = molecular target: T1, Thioredoxin (Homo sapiens); experiment: Inhibition of thioredoxin in human HeLa cells cotransfected with p-NFkB-luc assessed as inhibition of TNF/IFN-gamma-induced activation of NF-kB after 6 hrs by luciferase reporter assay; format: cell-based
Method in brief: (§5)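 HeLa cells nucleofected with 2 μg NF-κB- or AP-1-luciferase plasmid plus CMV-Renilla, then cultured 48 h. NF-κB: TNF (10 ng/mL) + IFN-γ (100 U) together with compound for 6 h. AP-1: 4 h in medium without FBS or antibiotics, then ionomycin (1 μM) together with compound for 6 h. Dual-luciferase read-out, firefly normalized to Renilla. Triplicates, n ≥ 3, Student's t test.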

Mus musculus [13] = experiment: Toxicity in mouse EMT6 cells allografted BALB/c mouse assessed as change in body weight at 40 to 80 mg/kg, ip qd for 7 days; format: organism-based; design: dose 40-80 mg/kg, route intraperitoneal; conditions: in vivo, 168 h
Method in brief: (§6)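 BALB/c mice, 8−12 weeks old, inoculated sc with 3.5 × 10^5 EMT6 cells into the depilated right thigh. Intraperitoneal dosing in DMSO began on day 7, when tumors reached a longer diameter of 5−7 mm, and was given daily. Controls received ip DMSO. Tumor volume was followed by calipers as longer × shorter²/2. Survival and body weight were monitored.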

[14] = Cytotoxicity against mouse MEF cells; format: cell-based; conditions: read-out: LD50 (the source's name)
Method in brief: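 Fibroblasts came from BALB/c embryos at E13.5 by 0.2% trypsin digestion at 37 °C for 10 min and were cultured in DMEM. Viability is % of solvent controls with DMSO ≤1%; n ≥ 3.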

[15] = Cytotoxicity against mouse PancO2 cells after 72 hrs by crystal violet staining; format: functional; conditions: read-out: LD50 (the source's name)
Ramos = experiment: Cytotoxicity against human Ramos cells after 72 hrs by MTT assay; format: functional; conditions: read-out: LD50 (the source's name); method in brief: as §1
CT26 = experiment: Cytotoxicity against wild type mouse CT26 cells after 72 hrs by crystal violet staining; format: functional; conditions: CT26, 72 h, read-out: LD50 (the source's name)
[16] = molecular target: T1, Thioredoxin (Homo sapiens); experiment: Inhibition of thioredoxin in human HeLa cells assessed as decrease of H2O2 scavenging activity by measuring CM-H2DCFDA fluorescence at 10 uM after 4 hrs by flow cytometeric analysis; format: cell-based
Method in brief: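 HeLa cells treated 4 h with 10 or 20 μM compound, then trypsinized and resuspended in PBS. H2O2 added to 1 mM final for 10 min, then 1 μL of 5 mM CM-H2DCFDA for 15 min at 37 °C. Cells washed twice and 10^4 cells analyzed by flow cytometry. Triplicates, n = 3, Student's t test.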

Raji [17] = experiment: Induction of Trx protein expression in human Raji cells at 10 to 20 uM after 4 to 8 hrs by Western blot analysis; format: functional, cell-based
Method in brief: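 Raji cells exposed to compound for 4 and 8 h, washed and lysed in 0.1% NP40 with protease inhibitors. Equal protein (BCA) run on 15% SDS-PAGE and blotted to nitrocellulose, blocked in TBST with 5% BSA. Probed overnight with rabbit anti-thioredoxin and mouse anti-tubulin, then HRP secondaries for 45 min. ECL luminol/coumaric acid detection.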

[18] = Cytotoxicity against mouse bone marrow cells after 72 hrs by XTT assay; format: cell-based, Bone marrow cell; conditions: read-out: LD50; method in brief: as §3
Mus musculus [19] = experiment: Toxicity in mouse EMT6 cells allografted BALB/c mouse assessed as mortality at 40 to 80 mg/kg, ip qd for 7 days; format: organism-based; design: dose 40-80 mg/kg, route intraperitoneal; conditions: in vivo, 168 h; method in brief: as §6
EMT6 [20] = experiment: Antitumor activity against mouse EMT6 cells allografted in BALB/c mouse assessed as prolongation of host survival time at 80 mg/kg, ip qd for 7 days; format: functional, organism-based; design: dose 80 mg/kg; method in brief: as §6
[21] = molecular target: T1, Thioredoxin (Homo sapiens); experiment: Inhibition of thioredoxin in human HeLa cells cotransfected with p-AP1-luc assessed as inhibition of ionomycin-induced AP-1 promoter activity after 6 hrs by luciferase reporter assay; format: cell-based; method in brief: as §5
[22] = molecular target: T1, Thioredoxin (Homo sapiens); experiment: Inhibition of human recombinant Trx-1 expressed in Escherichia coli at 2.5 to 20 uM by insulin reduction assay in presence of thioredoxin reductase; conditions: TDE = time-dependent effect; method in brief: as §2
[23] = Chemical stability of the compound in 0.01 M PBS buffer at pH 7.4 after 4 days by RP-HPLC analysis; format: physicochemical; conditions: pH 7.4, 96 h; method in brief: as §4
T-24 = experiment: Cytotoxicity against human T24 cells after 72 hrs by crystal violet staining; format: functional; conditions: T-24, 72 h, read-out: LD50 (the source's name)
[24] = Cytotoxicity against mouse B78 cells after 72 hrs by crystal violet staining; format: functional; conditions: B78, 72 h, read-out: LD50 (the source's name)
[25] = Chemical stability of the compound in 0.01 M PBS buffer at pH 7.4 after 5 hrs by RP-HPLC analysis; format: physicochemical; conditions: read-out: Stability; method in brief: as §4
K562 = experiment: Cytotoxicity against human K562 cells after 72 hrs by MTT assay; format: functional; conditions: K562, 72 h, read-out: LD50 (the source's name); method in brief: as §1
[26] = Solubility of the compound in biological media; format: ADME

C=C(COC(=O)c1c(C(F)(F)F)cccc1C(F)(F)F)C(=O)N[C@@H](CC(C)C)C(=O)NCC(=O)OCC
Activity (Raji [1]): Active | CC50 (Raji [2]): 3.7 µM | CC50 (EMT6 [3]): 5.2 µM | inhibition (Raji [4]): Active | Activity [5]: Active | inhibition [6]: Dose-dependent effect | inhibition [7]: tde | pIC50 [8]: 5.48 | CC50 at 72 h [9]: > 25 µM | Stability [10]: Unstable | growth inhibition (GI) (EMT6 [11]): Active | inhibition [12]: Active | Activity (Mus musculus [13]): Non-toxic | CC50 [14]: 2.9 µM | CC50 [15]: 3.8 µM | CC50 (Ramos): 3.7 µM | CC50 (CT26): 3.3 µM | inhibition [16]: Active | Activity (Raji [17]): Active | CC50 at 72 h [18]: > 12.5 µM | Activity (Mus musculus [19]): Non-toxic | Survival (EMT6 [20]): Active | inhibition [21]: Active | inhibition [22]: tde | Stability [23]: Stable | CC50 (T-24): 5.6 µM | CC50 [24]: 4.3 µM | remaining at 5 h [25]: 20% | CC50 (K562): 4 µM | solubility [26]: soluble
